Our source for the EC50 values is ChEMBL document CHEMBL1141248, “Filiasparosides A-D, cytotoxic steroidal saponins from the roots of Asparagus filicinus” (J Nat Prod, 2007).

In brackets after ≈: the same amount, converted by molar mass.

One assay has as its system A549. The experiment in a line: Cytotoxicity against human A549 cells after 2 days. Type of assay: functional, cell-based. Particulars: A549, 48 h. In short, it runs like this:
(§1)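 Growth inhibition under continuous exposure for 2 days. Stock solutions were made in DMSO and kept at -70 °C, then diluted into culture medium to a final DMSO of ≤1% (v/v). EC50 was taken as the concentration giving 50% growth inhibition.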

In another assay the test system is MCF7. The experiment in a line: Cytotoxicity against human MCF7 cells after 2 days. Type of assay: functional, cell-based. To be noted: MCF7, 48 h. An outline of the steps: as §1

Regarding `C[C@H]1CC[C@@]2(OC1)O[C@H]1C[C@H]3[C@@H]4CC[C@@H]5C[C@@H](O[C@@H]6O[C@H](CO)[C@@H](O[C@@H]7O[C@@H](C)[C@H](O)[C@@H](O)[C@H]7O)[C@H](O)[C@H]6O[C@H]6OC[C@H](O)[C@@H](O)[C@@H]6O)CC[C@]5(C)[C@H]4CC[C@]3(C)[C@H]1[C@@H]2C`, the EC50 with A549 worked out at 2.3 µg/mL (≈ 2.68 µM); in the assay on MCF7 it was 3 µg/mL (≈ 3.5 µM).
For `COc1cc([C@@H]2c3cc4c(cc3[C@@H](O[C@@H]3O[C@@H]5CO[C@@H](C)O[C@H]5[C@H](O)[C@H]3O)[C@H]3COC(=O)[C@H]23)OCO4)cc(OC)c1O` [ETOPOSIDE], the EC50 with A549 was found to be 0.8 µg/mL (≈ 1.36 µM); in the assay on MCF7, 2.8 µg/mL (≈ 4.76 µM).
For `C[C@@H]1CC[C@@]2(OC1)O[C@H]1C[C@H]3[C@@H]4CC[C@H]5C[C@@H](O[C@@H]6O[C@H](CO[C@@H]7OC[C@H](O)[C@H](O)[C@H]7O)[C@@H](O)[C@H](O)[C@H]6O)CC[C@]5(C)[C@H]4CC(=O)[C@]3(C)[C@H]1[C@@H]2C` [FILIASPAROSIDE B] the same measures were 16.4 µg/mL (≈ 22.6 µM) and 16.8 µg/mL (≈ 23.2 µM).
For `C[C@H]1CC[C@@]2(OC1)O[C@H]1C[C@H]3[C@@H]4CC[C@@H]5C[C@@H](O[C@@H]6O[C@H](CO)[C@@H](O[C@@H]7OC[C@@H](O)[C@H](O)[C@H]7O)[C@H](O)[C@H]6O)CC[C@]5(C)[C@H]4CC[C@]3(C)[C@H]1[C@@H]2C` [ASPAFILIOSIDE A] the same measures were 9.4 µg/mL (≈ 13.2 µM) and greater than 20 µg/mL.
For the molecule `C[C@H]1CC[C@@]2(OC1)O[C@H]1C[C@H]3[C@@H]4CC[C@@H]5C[C@@H](O[C@@H]6O[C@H](CO[C@@H]7OC[C@H](O)[C@H](O)[C@H]7O)[C@@H](O)[C@H](O)[C@H]6O)CC[C@]5(C)[C@H]4CC[C@]3(C)[C@H]1[C@@H]2C` [FILIASPAROSIDE D], the EC50 with A549 is 2.4 µg/mL (≈ 3.38 µM); in the assay with MCF7, 10.3 µg/mL (≈ 14.5 µM).
With `C[C@@H]1CC[C@@]2(OC1)O[C@H]1C[C@H]3[C@@H]4CC[C@H]5C[C@@H](O[C@@H]6O[C@H](CO[C@@H]7OC[C@H](O)[C@H](O)[C@H]7O)[C@@H](O[C@@H]7OC[C@@H](O)[C@H](O)[C@H]7O)[C@H](O)[C@H]6O)CC[C@]5(C)[C@H]4CC(=O)[C@]3(C)[C@H]1[C@@H]2C` [FILIASPAROSIDE A], the EC50 in the assay with A549 was found to be 13.3 µg/mL (≈ 15.5 µM); in the assay with MCF7 it was 11.2 µg/mL (≈ 13.1 µM).

What is called EC50 is the concentration needed to bring the measured effect to its halfway point.
